# Reference: ChEMBL document CHEMBL3875202, “Design and optimization of aspartate N-acetyltransferase inhibitors for the potential treatment of Canavan disease” (Bioorg Med Chem, 2017)
# Where a SMILES comes first, the peptide text is derived from it.
# Assay: Inhibition of recombinant human His-tagged maltose binding protein fused ANAT expressed in Escherichia coli NiCo21(DE3) using L-aspartate as substrate after 15 mins in presence of acetyl-CoA by DTNB based spectrophotometric method
# Summary of the method: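 MBP-ANAT-His fusion purified on Ni Sepharose then amylose column. Assay: 20 mM HEPES pH 7.4, 150 mM NaCl, 5% glycerol, 40 µM DTNB, 40 µM acetyl-CoA, 2 mM L-aspartate, 25 µg enzyme, 200 µl total. Read at 412 nm for at least 15 min. Ki from twofold inhibitor dilutions; no-inhibitor and no-aspartate/no-inhibitor controls; pH of top-dose wells checked.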
row,Structure (SMILES),Ki
1,O=C(O)CN(Cc1ccc(C(F)(F)C(F)(F)C(F)(F)F)cc1)Cc1ccc(C(=O)O)c(C(=O)O)c1,426 µM
2,O=C(O)CCC[C@H](NC(=O)CCc1ccccc1)C(=O)O,2900 µM
3,O=C(O)C[C@H](NC(=O)CCl)C(=O)O,200 µM
4,O=C(O)CN(Cc1cccc(OC(F)(F)F)c1)Cc1ccc(C(=O)O)c(C(=O)O)c1,246 µM
5,O=C(O)C[C@H](NC(=O)Cc1ccccc1)C(=O)O,460 µM
6,O=C(O)C[C@H](NC(=O)c1ccc2ccccc2c1)C(=O)O,390 µM
7,O=C(O)CCN(Cc1ccc(Br)cc1)Cc1ccc(C(=O)O)c(C(=O)O)c1,370 µM
8,CC(=O)c1ccc(CN(CC(=O)O)Cc2ccc(C(=O)O)c(C(=O)O)c2)cc1,2540 µM
9,Cc1ccccc1CN(CC(=O)O)Cc1ccc(C(=O)O)c(C(=O)O)c1,1400 µM
10,O=C(O)CN(Cc1ccc(OC(F)(F)F)cc1)Cc1ccc(C(=O)O)c(C(=O)O)c1,749 µM
11,O=C(O)C[C@H](NC(=O)CCCc1ccccc1)C(=O)O,200 µM
12,O=C(O)CCC[C@H](NC(=O)CCCc1ccccc1)C(=O)O,740 µM
13,O=C(O)CCC[C@H](NC(=O)CCC(=O)O)C(=O)O,> 2000 µM
14,O=C(O)CC[C@H](NC(=O)CCCc1ccccc1)C(=O)O,610 µM
15,NC(=O)c1ccc(CN(CC(=O)O)Cc2ccc(C(=O)O)c(C(=O)O)c2)cc1,1880 µM
16,O=C(O)C[C@H](NCc1ccccc1)C(=O)O,620 µM
17,O=C(O)CN(Cc1ccc(Br)cc1)Cc1ccc(C(=O)O)c(C(=O)O)c1,1200 µM
18,CCCC(=O)N[C@@H](CCC(=O)O)C(=O)O,270 µM
19,O=C(O)C[C@H](NC(=O)CCc1ccc(-c2ccccc2)cc1)C(=O)O,210 µM
20,O=C(O)CCN(Cc1ccc(C(=O)O)c(C(=O)O)c1)Cc1c(Cl)cc(C(=O)O)cc1Cl [listing 1 of 2 here],0.61 µM
21,O=C(O)C[C@H](NC(=O)c1ccc(C(F)(F)F)cc1)C(=O)O,380 µM
22,O=C(O)CCN(Cc1ccc(C(=O)O)c(C(=O)O)c1)Cc1ccccc1C(F)(F)F,88 µM

row,Structure (SMILES),Ki
1,O=C(O)CCN(Cc1ccc(C(=O)O)cc1)Cc1ccc(C(=O)O)c(C(=O)O)c1,29 µM
2,O=C(O)C[C@H](NC(=O)CBr)C(=O)O,> 2000 µM
3,O=C(O)CC[C@H](NC(=O)CCc1ccccc1)C(=O)O,38 µM
4,CC(C)(C)C(=O)N[C@@H](CCCC(=O)O)C(=O)O,760 µM
5,O=C(O)C[C@H](NC(=O)CCc1cccc(C(F)(F)F)c1)C(=O)O,1220 µM
6,O=C(O)CCC[C@H](NC(=O)c1ccccc1)C(=O)O,1600 µM
7,O=C(O)CCNCc1ccc(C(=O)O)c(C(=O)O)c1,1710 µM
8,O=C(O)CN(Cc1ccc(C(=O)O)c(C(=O)O)c1)c1ccc(-c2ccccc2)cc1,953 µM
9,O=C(O)C[C@H](NC(=O)c1ccccc1)C(=O)O,> 2000 µM
10,O=C(O)CCN(Cc1ccc(C(=O)O)c(C(=O)O)c1)c1ccc(-c2ccccc2)cc1,550 µM
11,O=C(O)CN(Cc1ccc(C(=O)O)cc1)Cc1ccc(C(=O)O)c(C(=O)O)c1,104 µM
12,O=C(O)CCN(Cc1ccc(C(=O)O)c(C(=O)O)c1)Cc1ccccc1Br,173 µM
13,CC(C)(C)c1ccc(CN(CC(=O)O)Cc2ccc(C(=O)O)c(C(=O)O)c2)cc1,687 µM
14,O=C(O)C[C@H](NCCCCc1ccccc1)C(=O)O,100 µM
15,O=C(O)CCN(Cc1ccc(C(F)(F)F)cc1)Cc1ccc(C(=O)O)c(C(=O)O)c1,186 µM
16,O=C(O)CN(CCN1CCOCC1)Cc1ccc(C(=O)O)c(C(=O)O)c1,1080 µM
17,O=C(O)CN(Cc1cccc(Br)c1)Cc1ccc(C(=O)O)c(C(=O)O)c1,269 µM
18,O=C(O)C[C@H](NC(=O)CCc1ccccc1)C(=O)O,31 µM
19,O=C(O)CN(Cc1ccccc1)Cc1ccc(C(=O)O)c(C(=O)O)c1,420 µM
20,O=C(O)CCN(Cc1ccc(C(=O)O)c(C(=O)O)c1)Cc1ccc(C(=O)O)cc1C(F)(F)F,17 µM
21,O=C(O)C[C@H](NC(=O)CCc1ccc(O)c(O)c1)C(=O)O,1560 µM
22,O=C(O)CCN(Cc1ccc(C(=O)O)c(C(=O)O)c1)Cc1ccc(C(=O)O)cc1-c1ccccc1,47.4 µM

row,Structure (SMILES),Ki
1,CCCC(=O)N[C@@H](CCCC(=O)O)C(=O)O,> 2000 µM
2,Cc1ccc(CN(CCC(=O)O)Cc2ccc(C(=O)O)c(C(=O)O)c2)cc1,2750 µM
3,O=C(O)C[C@H](NC(=O)CCc1ccccc1C(F)(F)F)C(=O)O,100 µM
4,O=C(O)CC[C@H](NC(=O)Cc1ccccc1)C(=O)O,250 µM
5,O=C(O)CCN(Cc1ccc(C(=O)O)c(C(=O)O)c1)Cc1c(Cl)cc(C(=O)O)cc1Cl [listing 2 of 2 here],0.6 µM
6,O=C(O)CC[C@H](NC(=O)OCc1ccccc1)C(=O)O,12 µM
7,O=C(O)CN(Cc1ccc(C(=O)O)c(C(=O)O)c1)Cc1ccccc1Br,114 µM
8,O=C(O)CCN(Cc1ccc(C(=O)O)c(C(=O)O)c1)Cc1c(Br)cc(C(=O)O)cc1Br,0.77 µM
9,O=C(O)C[C@H](NC(=O)OCc1ccccc1)C(=O)O,17 µM
10,O=C(O)C[C@H](NCCCc1ccccc1)C(=O)O,120 µM
11,O=C(O)CN(Cc1ccc(C(=O)O)c(C(=O)O)c1)Cc1ccccc1C(F)(F)F,390 µM
12,C=CCN(CC(=O)O)Cc1ccc(C(=O)O)c(C(=O)O)c1,719 µM
13,O=C(O)CCN(Cc1ccc(C(=O)O)c(C(=O)O)c1)Cc1ccc(C(=O)O)cc1F,4.06 µM
14,O=C(O)CCN(Cc1ccc(C(=O)O)c(C(=O)O)c1)Cc1ccc(C(=O)O)cc1Br,2.01 µM
15,Cc1ccccc1CN(CCC(=O)O)Cc1ccc(C(=O)O)c(C(=O)O)c1,724 µM
16,O=C(O)C[C@H](NCCc1ccccc1)C(=O)O,250 µM
17,O=C(O)CN(Cc1ccc(OC(F)F)cc1)Cc1ccc(C(=O)O)c(C(=O)O)c1,489 µM
18,O=C(O)/C=C(\Br)C(=O)O,367 µM
19,O=C(O)CCN(Cc1ccc(C(=O)O)c(C(=O)O)c1)Cc1ccc(C(=O)O)cc1-c1cccc2ccccc12,187 µM
20,CC(C)(C)c1ccc(CN(CCC(=O)O)Cc2ccc(C(=O)O)c(C(=O)O)c2)cc1,1660 µM
21,Cc1cccc(CN(CC(=O)O)Cc2ccc(C(=O)O)c(C(=O)O)c2)c1,1700 µM
22,Cc1ccccc1CCC(=O)N[C@@H](CC(=O)O)C(=O)O,280 µM

row,Structure (SMILES),Ki
1,O=C(O)CN(Cc1cccc(C(F)(F)F)c1)Cc1ccc(C(=O)O)c(C(=O)O)c1,104 µM
2,COc1ccc(CCC(=O)N[C@@H](CC(=O)O)C(=O)O)cc1,1500 µM
3,O=C(O)CCC[C@H](NC(=O)Cc1ccccc1)C(=O)O,1160 µM
4,Cc1ccc(CN(CC(=O)O)Cc2ccc(C(=O)O)c(C(=O)O)c2)cc1,4230 µM
5,O=C(O)CCN(Cc1cccc(Br)c1)Cc1ccc(C(=O)O)c(C(=O)O)c1,101 µM
6,O=C(CCc1ccccc1)NC(C(=O)O)C(=O)O,1400 µM
7,Cc1cccc(CN(CCC(=O)O)Cc2ccc(C(=O)O)c(C(=O)O)c2)c1,563 µM
8,O=C(O)CCN(Cc1cccc(C(F)(F)F)c1)Cc1ccc(C(=O)O)c(C(=O)O)c1,37 µM
9,O=C(O)CN(Cc1ccc(C(=O)O)c(C(=O)O)c1)c1cccc2ccccc12,115 µM
10,C[C@H](N)C(=O)N[C@@H](CC(=O)O)C(=O)O (H-Ala-Asp-OH),1600 µM
11,O=C(O)CCN(Cc1ccc(C(=O)O)c(C(=O)O)c1)c1cccc2ccccc12,34 µM
12,O=CCN(CC(=O)O)Cc1ccc(C(=O)O)c(C(=O)O)c1,1290 µM
13,O=C(O)CC[C@H](NC(=O)c1ccccc1)C(=O)O,130 µM
14,O=C(O)CCN(Cc1ccc(C(=O)O)c(C(=O)O)c1)Cc1ccc(C(=O)O)c(C(F)(F)F)c1,930 µM
15,O=C(O)CN(Cc1ccc(C(=O)O)c(C(=O)O)c1)c1ccc2ccccc2c1,538 µM
16,O=C(O)CN(Cc1ccc(C(F)(F)F)cc1)Cc1ccc(C(=O)O)c(C(=O)O)c1,791 µM
17,O=C(O)CN(Cc1ccc(C(=O)O)c(C(=O)O)c1)Cc1ccccc1OC(F)(F)F,464 µM
18,CC(C)(C)C(=O)N[C@@H](CCC(=O)O)C(=O)O,280 µM
19,O=C(O)CCN(Cc1ccc(C(=O)O)c(C(=O)O)c1)Cc1ccc(C(=O)O)cc1Cl,1.7 µM
